Here are results for 11 compounds from ChEMBL document CHEMBL2093137, “WHO-TDR NTD Screening”.

A short description of data set [1]: WHO-TDR: Cytotoxicity. It counts as toxicity, cell-based. The following applies: human, MRC5 cells.
For the next data set, the system named is Plasmodium falciparum K1. The data set is described as follows: WHO-TDR: Malaria. In kind it is functional, organism-based, Homo sapiens. As to conditions: Erythrocyte. In outline: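 Previously published standard procedures, including a reference drug as positive control, were used to screen whole Plasmodium falciparum K1 parasites inside human red blood cells. IC50 is the measure of antiplasmodial potency. The compounds were a 10,000-member diverse Life Chemicals library.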

In another data set the test system is Trypanosoma cruzi. Briefly: WHO-TDR: Chagas disease. In kind it is functional, organism-based, Homo sapiens. As to conditions: MRC5. In outline: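 Following previously published standard procedures, with a reference drug as positive control, a whole-organism assay was run on Trypanosoma cruzi Tulahuen CL2 beta-galactosidase strain amastigotes inside MRC-5SV2 human lung fibroblast host cells. The 10,000 compounds tested formed a diverse Life Chemicals library filtered for drug-likeness and reactive groups. Results are expressed as IC50 for antiparasitic potency.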

The test system of data set [2] is Trypanosoma brucei brucei. The data set is described as follows: WHO-TDR: Human African Trypanosomiasis (HAT). As to conditions: Squib-427. In kind it is functional, organism-based. The method, boiled down: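 In this whole-organism screen, the target was the bloodstream form of Trypanosoma brucei, strain Squib 427. A diverse set of 10,000 compounds from Life Chemicals, previously filtered for drug-likeness and reactive groups, was assayed by standard published procedures using reference drugs as positive controls. Each value is an IC50 for antiparasitic potency.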

The next data set deals with Leishmania infantum. Briefly: WHO-TDR: Leishmaniasis. In kind it is functional, organism-based, Mus musculus. As to conditions: Macrophage. The method, boiled down:
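Intracellular amastigotes of Leishmania infantum MHOM/MA(BE)/67, hosted in murine peritoneal macrophages, were exposed to compounds from a 10,000-member diverse library supplied by Life Chemicals. The library had been filtered for drug-likeness and reactive groups. The reported IC50 expresses antiparasitic potency.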

In a further data set the test system is Schistosoma mansoni. Briefly: WHO-TDR: Schistosomiasis. Set-up: concentration or dose not given beside the values. In kind it is functional. In outline: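 Whole-organism screen of a 10,000-compound diverse library from Life Chemicals, filtered for drug-likeness and reactive groups, against larval and/or adult worms of Schistosoma mansoni Puerto Rican strain. The assay followed previously published standard procedures, with a reference drug as positive control. Activity is reported as percent inhibition and as IC50.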

In the next data set the test system is Onchocerca lienalis. Briefly: WHO-TDR: Onchocerciasis. Also noted: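 at 12.5 µM on microfilariae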. In kind it is functional. In outline: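 Whole-organism screen of a 10,000-compound diverse library from Life Chemicals, filtered for drug-likeness and reactive groups, against microfilariae of Onchocerca ochengi or Onchocerca lienalis, used as animal-pathogen stand-ins for the human parasite. The assay followed previously published standard procedures, with reference drugs as positive controls. Activity is reported as percent inhibition and as IC50.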

For the next data set, the system named is Brugia malayi. Briefly: WHO-TDR: Lymphatic Filariasis. In kind it is functional. Also noted: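 tested at 10 µM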. The method, boiled down: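 Whole-organism screen of a 10,000-compound diverse library from Life Chemicals, filtered for drug-likeness and reactive groups, against Brugia malayi microfilariae. The assay followed previously published standard procedures, with reference drugs as positive controls. Activity is reported as percent inhibition and as IC50.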

Each structure is given as a SMILES string. Converted amounts (≈) assume the structure as drawn.

Broadly, the IC50 is the midpoint of a concentration-inhibition curve. For orientation: % Inhibition means the relative decrease from the control value, in per cent. As for `CCCc1cc(=O)n(CC(=O)Nc2ccc(C)cc2)c(-n2nc(C)cc2C)n1`, the IC50 in data set [1] is 10.5 µg/mL (≈ 27.6 µM); in the data set on Plasmodium falciparum K1, greater than 11.4 µg/mL; with Trypanosoma cruzi, 0.764 µg/mL (≈ 2.01 µM); in data set [2] it was 6.35 µg/mL (≈ 16.7 µM); in the data set on Leishmania infantum it was greater than 11.4 µg/mL. The “% Inhibition” value in the data set with Schistosoma mansoni is given as 0%; in the data set on Onchocerca lienalis it was 27.7%; in the data set with Brugia malayi, 0%.

For `O=C(COc1ccccc1)Oc1ccc2nc(N3CCN(c4ccccc4)CC3)sc2c1`, the IC50 was greater than 13.4 µg/mL in data set [1]; greater than 13.4 µg/mL in the data set with Plasmodium falciparum K1; 9.76 µg/mL (≈ 21.9 µM) in the data set with Trypanosoma cruzi; greater than 13.4 µg/mL in data set [2]; 1.96 µg/mL (≈ 4.4 µM) with Leishmania infantum. The “% Inhibition” value with Schistosoma mansoni, in the data set on Onchocerca lienalis and in the data set with Brugia malayi was 0% each time.

`O=C(Nc1ccncc1)c1cccn(Cc2ccc(F)cc2)c1=O`: the IC50 in data set [1] was 2.53 µg/mL (≈ 7.83 µM); in the data set on Plasmodium falciparum K1, greater than 9.7 µg/mL; in the data set on Trypanosoma cruzi, 0.45 µg/mL (≈ 1.39 µM); in data set [2], greater than 9.7 µg/mL; in the data set on Leishmania infantum, greater than 9.7 µg/mL. Besides, the “% Inhibition” value was 0% in the data set on Schistosoma mansoni, -1% with Onchocerca lienalis and 0% with Brugia malayi.

Consider `CSc1ccccc1-c1nnc(NC(=O)c2ccc(Cl)s2)o1`, for which the IC50 in data set [1] is greater than 10.6 µg/mL; with Plasmodium falciparum K1 it was greater than 10.6 µg/mL; in the data set with Trypanosoma cruzi, 0.416 µg/mL (≈ 1.18 µM); in data set [2], 0.856 µg/mL (≈ 2.43 µM); with Leishmania infantum it was greater than 10.6 µg/mL. Moreover, the “% Inhibition” value is reported as 0% with Schistosoma mansoni, 86.4% with Onchocerca lienalis and 0% in the data set with Brugia malayi.

`Fc1ccc(Nc2nc(N3CCCC3)nc(N3CCCC3)n2)cc1`: the IC50 in data set [1] was greater than 10.9 µg/mL; with Plasmodium falciparum K1 it was greater than 10.9 µg/mL; with Trypanosoma cruzi it was 3.85 µg/mL (≈ 11.7 µM); in data set [2], 0.442 µg/mL (≈ 1.35 µM); in the data set with Leishmania infantum, greater than 10.9 µg/mL. The “% Inhibition” value is 0% in the data set on Schistosoma mansoni, 9.215% in the data set on Onchocerca lienalis and 0% with Brugia malayi.

`COc1ccc(Cl)c2sc(NC(=O)c3ccc4c(c3)OCCO4)nc12`: the IC50 in data set [1] is 3.43 µg/mL (≈ 9.09 µM); in the data set with Plasmodium falciparum K1, greater than 11.3 µg/mL; with Trypanosoma cruzi, 0.702 µg/mL (≈ 1.86 µM); in data set [2] it was 3.57 µg/mL (≈ 9.49 µM); with Leishmania infantum, 0.366 µg/mL (≈ 0.971 µM). In addition, the entries for the “% Inhibition” value in the data set on Schistosoma mansoni, in the data set on Onchocerca lienalis and with Brugia malayi were 0%, 53.4% and 0%, respectively.

As for `COC(=O)c1ccccc1N(C)C(=O)c1cc2cccnc2n(C)c1=O`, the concentration for half-maximal inhibition (IC50) was greater than 10.5 µg/mL in data set [1]; greater than 10.5 µg/mL in the data set on Plasmodium falciparum K1; greater than 10.5 µg/mL in the data set with Trypanosoma cruzi; greater than 10.5 µg/mL in data set [2]; 0.341 µg/mL (≈ 0.971 µM) in the data set with Leishmania infantum. The “% Inhibition” value with Schistosoma mansoni, with Onchocerca lienalis and in the data set with Brugia malayi was 0% throughout.

`O=C(CCCSc1ccc(F)cc1)Nc1nc(-c2ccccn2)cs1`: the IC50 was 3.76 µg/mL (≈ 10.1 µM) in data set [1]; greater than 11.2 µg/mL with Plasmodium falciparum K1; 0.335 µg/mL (≈ 0.897 µM) with Trypanosoma cruzi; 0.363 µg/mL (≈ 0.972 µM) in data set [2]; greater than 11.2 µg/mL with Leishmania infantum. Besides, the “% Inhibition” value with Schistosoma mansoni came to 0%; in the data set with Onchocerca lienalis, 39.33%; in the data set on Brugia malayi it was 0%.

As to `CCN(C1CCCCC1)S(=O)(=O)c1ccc(C(=O)Nc2nc(-c3ccccn3)cs2)cc1`, the IC50 in data set [1] was 5.19 µg/mL (≈ 11 µM); in the data set on Plasmodium falciparum K1, greater than 14.1 µg/mL; in the data set with Trypanosoma cruzi it was 0.459 µg/mL (≈ 0.975 µM); in data set [2], 11.7 µg/mL (≈ 24.8 µM); with Leishmania infantum, 4.57 µg/mL (≈ 9.71 µM). Besides, the results for the “% Inhibition” value with Schistosoma mansoni, with Onchocerca lienalis and with Brugia malayi were 0%, 80% and 0%, respectively.

For `O=C(Nc1ccc2c(c1)N(C(=O)C1CC1)CCC2)c1cccc(C(F)(F)F)c1`, the IC50 in data set [1] is greater than 11.7 µg/mL; in the data set on Plasmodium falciparum K1 it was 4.56 µg/mL (≈ 11.7 µM); in the data set with Trypanosoma cruzi it was 0.808 µg/mL (≈ 2.08 µM); in data set [2] it was 3.69 µg/mL (≈ 9.49 µM); in the data set on Leishmania infantum it was greater than 11.7 µg/mL. In addition, the results for the “% Inhibition” value with Schistosoma mansoni, with Onchocerca lienalis and with Brugia malayi were 0%, 13.3% and 0%, respectively.

On to `CS(=O)(=O)N1CCCc2cc(NC(=O)c3cc4ccccc4oc3=O)ccc21`, for which the half-inhibitory concentration (IC50) was greater than 12 µg/mL in data set [1]; greater than 12 µg/mL in the data set with Plasmodium falciparum K1; greater than 12 µg/mL with Trypanosoma cruzi; greater than 12 µg/mL in data set [2]; 0.387 µg/mL (≈ 0.971 µM) in the data set with Leishmania infantum. In addition, the “% Inhibition” value in the data set with Schistosoma mansoni, in the data set on Onchocerca lienalis and with Brugia malayi was 0% each time.
